CHRM1 agonist – human M1 muscarinic receptor agonists, primary screen, Fluo-8 calcium fluorescence, CHO-K1 cells, HTS. activation, % at 3 µM. Muscarinic acetylcholine receptor M1 (Homo sapiens), P11229. CHO-K1 hM1, agonist mode; 0% DMSO, 100% acetylcholine EC100. 360,000 tested, 0.33% active. AID 588814, 2011;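 active means activation above the run's mean compound activation plus 3 SD, cut at about 16% in these data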;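 further: peak over basal fluorescence ratio within a 140 s kinetic read after compound addition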
Target sequence (P11229 whole entry, looked up): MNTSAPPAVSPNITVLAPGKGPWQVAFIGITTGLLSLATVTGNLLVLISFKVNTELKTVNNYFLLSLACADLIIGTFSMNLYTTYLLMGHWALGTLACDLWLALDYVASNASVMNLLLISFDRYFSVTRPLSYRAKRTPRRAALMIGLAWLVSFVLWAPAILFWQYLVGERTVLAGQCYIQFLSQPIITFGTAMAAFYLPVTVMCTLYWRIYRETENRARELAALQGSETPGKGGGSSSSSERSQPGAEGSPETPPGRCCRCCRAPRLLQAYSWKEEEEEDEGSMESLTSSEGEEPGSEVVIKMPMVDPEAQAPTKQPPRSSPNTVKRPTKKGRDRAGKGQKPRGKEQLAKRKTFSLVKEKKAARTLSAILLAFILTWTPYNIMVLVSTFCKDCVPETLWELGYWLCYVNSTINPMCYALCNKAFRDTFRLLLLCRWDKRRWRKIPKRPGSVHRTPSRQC
M1 PAM – human M1 muscarinic receptor positive allosteric modulators, primary screen, CHO-K1 cells, Fluo-8 calcium fluorescence, 1536-well | CHO-K1 hM1, ACh EC20; 0% = ACh EC20, 100% = maximal ACh | activation, % at 3 µM | 360,000 tested, 0.088% active | Muscarinic acetylcholine receptor M1 (Homo sapiens), P11229; in the data active means activation above about 19%, passing the limit was not always enough
CHRM1 antagonist – human M1 muscarinic receptor antagonists, primary screen, CHO-K1 cells, Fluo-8 calcium fluorescence, 1536-well | inhibition, % at 3 µM | CHO-K1 hM1, ACh EC80 antagonist | AID 588852, 2011 | 360,000 tested, 1.3% active;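 active means percent inhibition above its own plate's cutoff, namely the mean of that plate's compound wells plus 3 SD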;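 further: peak over basal fluorescence ratio during 140 s after agonist addition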
M5 ag – human M5 muscarinic receptor agonists, primary screen, CHO-K1 cells, Fluo-8 calcium fluorescence | activation, % at 3 µM | CHO-K1 hM5 cells; 0% DMSO wells, 100% maximal acetylcholine response | 360,000 tested, 0.19% active | Muscarinic acetylcholine receptor M5 (Homo sapiens), P08912;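 active means activation above the run's mean over test compounds plus 3 SD, cut at about 23% in these data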;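 further: signal is peak over basal fluorescence ratio across the kinetic read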
CHRM5 antagonist – human M5 muscarinic receptor antagonists, primary screen, CHO cells, Fluo-8 calcium fluorescence; inhibition, % at 3 µM; Muscarinic acetylcholine receptor M5 (Homo sapiens), P08912; 360,000 tested, 0.59% active; CHO-hM5 cells, ACh EC80;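 active means inhibition above a per-plate cutoff, the mean of that plate's test compounds plus 3 SD, cut at about 27% in these data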
CHRM5 PAM – human M5 muscarinic receptor positive allosteric modulators, primary screen, CHO-K1 cells, Fluo-8 calcium fluorescence; activation, % at 3 µM; CHO-K1 hM5, ACh EC20 PAM; 0% = ACh EC20, 100% = ACh EC100; AID 624038, 2012; Muscarinic acetylcholine receptor M5 (Homo sapiens), P08912; 360,000 tested, 0.3% active;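 active means activation above the run cutoff, the mean activation of all test compounds plus 3 SD, cut at about 18% in these data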
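Test system: CHO-K1 hM5 cells / Doses: single-point, 3 µM nominal / Times: Post-acetylcholine fluorescence recording 140 s / Technique: Fluo-8 calcium fluorescence / Measure: Max/basal fluorescence ratio as % of EC20–EC100 ACh window / Benchmarks: low control EC20 acetylcholine (0%), high control EC100 acetylcholine (100%) / Replicates: one well per compound, no replicates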
Hits are given with their value; . = inactive. Rows were chosen to be rich in hits. Some 2.2% of all compounds tested hit in one or more screens of this group.

SMILES	CHRM1 agonist	M1 PAM	CHRM1 antagonist	M5 ag	CHRM5 antagonist	CHRM5 PAM
CC(=O)c1ccc(NC(=O)Nc2ccc(Br)cc2C)cc1	.	.	31	.	.	.
CC1CCN(CCNC(=O)C2CCN(S(=O)(=O)c3cccc4nsnc34)CC2)CC1	.	.	.	.	.	.
COc1ccc2c(ccc[n+]2CC(=O)c2ccc(C)cc2)c1	.	.	.	.	.	.
CCN(CC)CCn1c2c(c(SCC(=O)Nc3cccc(C(C)=O)c3)nc1=O)CCCC2	.	.	61	.	.	.
CCC(CC)C(=O)Nc1cccc(C(=O)Nc2ccc(OC)cc2[N+](=O)[O-])c1	23	.	.	.	.	.
N#CC1C(=O)c2ccccc2C1c1ccccc1 (configuration not stated)	.	.	.	.	29.4	.
COc1ccc(NC(=O)c2ccccc2)c([N+](=O)[O-])c1	.	.	.	.	.	.
Cc1ccc(OCCNC(=O)CNC(=O)c2ccc3c(c2)OCO3)cc1	.	.	.	.	.	.
COc1ccc(-c2nn(-c3ccccc3)cc2/C=N/NC(=O)c2ccc(Br)o2)cc1	.	.	43.9	.	.	.
Cn1c(CCN2CCCCC2)nc2cc(NS(=O)(=O)c3ccccc3)ccc21	.	.	.	.	.	.
COc1cccc(C(=O)NCC(=O)n2nc(C)cc2C)c1	.	.	.	.	.	.
CCc1c(C)nc2ncnn2c1N1CCC(C(=O)Nc2cccc(C(C)=O)c2)CC1	.	.	.	.	.	.
CC(CCc1ccc(O)cc1)NCc1ccc(Br)cc1 (configuration not stated)	.	.	32	.	.	.
COC(=O)NNC(=O)C12CC3CC(CC(C3)C1)C2	.	.	.	.	.	.
O=C(CCc1ccccn1)N1CCCC(Nc2ccc(F)cc2)C1 (configuration not stated)	.	.	.	.	.	.
CCCCCCCCS(=O)C1CCS(=O)(=O)C1 (configuration not stated)	.	.	.	.	.	.
Cc1ccc(OC2CCN(C(=O)[C@H]3O[C@@H](n4cnc5c(N)ncnc54)[C@H](O)[C@@H]3O)CC2)cc1	.	.	.	.	.	.
COc1ccc(Cl)cc1Cn1c(C)c(C(=O)NCc2ccc(C#N)cc2)sc1=O	.	.	44.0	.	.	.
CCN(CC#CCC(O)(c1ccccc1)c1ccccc1)C(C)C	.	.	81.9	.	.	.
Cc1cc(-c2csc3ncnc(N4CCN(C)CC4)c23)cc(C)c1C	.	.	.	.	.	.
Nc1nc2c(s1)CCc1ccccc1-2	.	.	.	.	.	.
Cn1c(=O)[nH]c(=O)c2c1nc(Br)n2CC(O)c1ccccc1 (configuration not stated)	.	.	.	.	.	.
CC1=CC(C)(C)N(C(=O)CNC2CCCCC2)c2cc(C)ccc21	.	.	99	.	40	.
Cc1cc(/C=C2/SC(=O)NC2=O)c(C)n1-c1ccc(N2CCOCC2)cc1	19.9	.	.	.	.	.
CCCCN(C=O)c1c(CC)nc2c(OCc3ccc(S(C)(=O)=O)cc3)cccn12	.	.	.	.	.	.
SMILES	CHRM1 agonist	M1 PAM	CHRM1 antagonist	M5 ag	CHRM5 antagonist	CHRM5 PAM
c1ccc(N=P(c2nc3ccccc3o2)(N2CCOCC2)N2CCOCC2)cc1	.	.	.	.	.	.
CC(C)(C)OC(=O)N1CCC(Cc2cc(-c3ccc(Cl)cc3)no2)(C(=O)O)CC1	.	.	.	.	.	.
CC(=O)NCCNc1nc(NCc2ccccc2)nc2ccsc12	32	.	.	.	.	.
O=C(NNC(=O)c1ccccc1O)c1ccc(Cl)c(S(=O)(=O)N2CCc3ccccc32)c1	.	.	38	.	.	.
CCCCNC(=O)N1CCc2[nH]c3ccccc3c2C1	19.5	.	.	.	.	.
Cc1nc(N/N=C/c2ccc(Br)cc2)cc(N2CCOCC2)n1	.	.	.	.	.	.
O=C(CS(=O)(=O)c1ccccc1)Nc1ccc(Br)cn1	.	.	.	.	.	19.7
COc1cc(C[C@@H]2C(=O)OC[C@H]2Cc2ccc(OC)c(OC)c2)ccc1O	.	.	50	.	.	.
O=C(CNC(=O)c1n[nH]c2ccccc12)Nc1ccc(F)c(F)c1F	.	.	.	.	.	.
c1ccc(COc2ccc(CNCc3cccs3)cc2)cc1	.	.	41	.	.	.
Cc1ccc(OCC(=O)Nc2nnc(C3CCCO3)s2)c(Br)c1 (configuration not stated)	.	.	36.5	.	.	.
CCOC(=O)c1ccc(S(=O)(=O)Nc2ccccc2-c2nnn(CC)n2)cc1	.	.	46.8	.	.	.
COc1ccccc1NC(=O)C(C)N1C(=O)c2ccccc2C1=O (configuration not stated)	.	.	.	.	.	.
S=C(NCCc1ccccc1)Nc1ccc(Cl)cc1	.	.	.	.	.	.
Cc1cccc(N2C(=O)C(O)=C(C(=O)c3cccs3)C2c2ccc(C(C)C)cc2)n1 (configuration not stated)	21.1	.	.	.	.	.
CCCCC1(c2ccc(F)cc2)NC(=O)N(CC(=O)Nc2ccc(N3CCOCC3)cc2)C1=O (configuration not stated)	16	.	.	.	.	.
OCCC1CN(CC(c2ccccc2)c2ccccc2)CCN1C1CCCC1 (configuration not stated)	.	.	27	.	.	.
O=S(=O)(Cc1ccccc1)N1CCN(Cc2ccc(F)cc2Cl)CC1	.	.	.	.	.	.
O=C(c1cccs1)N1CCN(C23CC4CC(CC(C4)C2)C3)CC1	.	.	72	.	.	.
COc1cccc(NC(=O)CN(C)C(=O)c2cc(-c3ccccc3)nc3ccccc23)c1	.	.	.	.	.	.
CC(=O)c1ccc(N2CCN(c3ccccc3O)CC2)c([N+](=O)[O-])c1	.	.	37	.	31	.
